Bioassay records from PubChem.
STAT3 activator: STAT3 signaling activation; U3A cells, IL-6 STAT3-luciferase reporter, luminescence; 100% = signal with IL-6 EC80 alone; activation (% of control), % at 5.6 µM; 0.91% of 190,000 active;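 active = activation above the screen-wide mean of compound activation plus 3 SD, cut at about 130% in these data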;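 also: 0% = background luminescence of wells with medium and substrate only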
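Test system: STAT3-luciferase reporter U3A cells; Detection: reporter luminescence signal; Times: 1 h compound pre-exposure, 6 h IL-6 stimulation, 37 °C; Benchmarks: IL-6-only high control; Also added: IL-6 stimulus at 33 ng/mL final.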
KCC2 mod: KCC2 (human) Cl- transport modulation | 2.2% of 190,000 active | KCC2 cells, thallium flux FluoZin-2 fluorescence | AID 1456 | Q9H2X9 | B-score of Tl+ flux slope (higher = more flux/activation; lower = inhibition) at 10 µM;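 active = thallium flux slope and its plate-corrected score both differing from the plate sample mean at a set confidence after two filtering rounds, in either direction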;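 also: slope of fluorescence scaled to starting intensity during 10 to 20 s after thallium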
STAT1 act: increases IFN-gamma driven STAT1 reporter signal; AID 932; NIH 3T3 STAT1-luciferase reporter, luminescence; 100% = IFN-gamma alone, no compound; 2.6% of 200,000 active; activation (% of control), % at 5.5 µM;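 active = activation above the screen-wide mean activation plus 3 SD, cut at about 130% in these data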;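 also: raw ratio to IFN-gamma control signal so 100% means no change and 0% no light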
HSV augment: HSV replication enhancement; HSV replication augmentation in cells, fold increase; maximum fold increase; 0.005% of 220,000 active; in the data active = maximum fold increase above about 1.5; inconclusive = no clear call, values can overlap the other calls; tested in PC3 cells
STAT1 blocker: STAT1 signaling inhibition; NIH 3T3 STAT1-luciferase reporter, IFN-gamma, luminescence; inhibition, % at 5.5 µM; 0.35% of 200,000 active; AID 920;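 active = inhibition above a set limit, the mean inhibition across all tested compounds plus 3 SD, cut at about 34% in these data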;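 also: 0% = IFN-gamma with DMSO and 100% = IFN-gamma with 300 µM nifuroxazide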
STAT3 blocker: reduces IL-6 driven STAT3 reporter signal; U3A cells, IL-6 STAT3-luciferase reporter, luminescence; host cell line lacks STAT1; inhibition, % at 5.5 µM; 0.89% of 190,000 active; AID 862;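 active = inhibition above the mean inhibition across all screened compounds plus 3 SD, cut at about 44% in these data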;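 also: 0% = DMSO only wells and 100% = 100 µM nifuroxazide control wells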
Numbers without * were called inactive; i = inactive; ? = inconclusive; . = no result shown. A selection: hits, their analogues and other compounds. The true share with any hit is near 5.5%.

SMILES	STAT3 activator	KCC2 mod	STAT1 act	HSV augment	STAT1 blocker	STAT3 blocker
Cc1ccc(/C=N/NC(=O)c2nn(C)cc2Cl)cc1	94.4	-0.649	128.9*	i	-32.7	10.2
CC(=C/c1ccc(C(C)C)cc1)/C=N/NC(=O)CSc1ccccn1	134.2*	0.162	148.7*	i	-54.7	-39.6
CCCCn1c(O)c(N=NC(=O)c2ccncc2)c2cc(Br)ccc21	86.4	0.545	96.8	i	3.6	17.2
O=C(Nc1nc2ccc(F)cc2s1)C1CCCO1 (stereo unspecified)	99.2	0.0986	145.6*	i	-51.1	2.4
CCCCCNC(=O)c1ccc2c(=O)n(CCCN3CCCC3=O)c(=S)[nH]c2c1	105.0	-0.922	88.8	i	11.6	6.6
O=C(Nc1nc2cc3c(cc2s1)OCCO3)c1ccc(N2C(=O)CCC2=O)cc1	.	1.67	.	i	.	.
Cc1cc(C)cc(NC(=O)C(OC(=O)c2sccc2C)c2ccccc2)c1 (stereo unspecified)	105.4	-0.726	109.2	i	-10.1	-11.3
C=CCn1c(O)c(C=Nc2ccccc2)sc1=S	102.2	0.193	128.7*	i	-33.2	-0.3
O=C(N/N=C/c1cc2c(cc1Cl)OCO2)c1ccccn1	93.3	-3.52	134.2*	i	-38.0	17.9
Cc1ccccc1-n1c(C)nnc1SCc1nc2ccccc2s1	142.1*	-0.892	132.3*	i	-35.5	-44.0
CC(C)C(=O)Nc1ncc2c(n1)CC(c1cccs1)CC2=O (stereo unspecified)	99.4	-0.613	106.7	i	-4.5	4.0
CCCCCCCCCCC[C@@H](C[C@@H]1OC(=O)[C@H]1CCCCCC)OC(=O)[C@H](CC(C)C)NC=O	.	0.953	.	i	.	.
O=c1c(F)cn(C2CCCO2)c(=O)n1Cc1c(F)cccc1Cl (stereo unspecified)	103.0	-1.05	99.0	i	-1.2	-0.6
COc1cccc(CNCCSc2nnnn2C)c1OC	104.2	0.383	100.8	i	-0.9	-0.4
COC(=O)c1sccc1N/N=C/c1ccc(OC)c(OC)c1OC	95.2	0.538	129.1*	i	-28.1	3.6
COC(=O)c1ccc(-c2ccc(/C=N/N3C(=O)C4C5C=CC(C6CC56)C4C3=O)o2)cc1 (stereo unspecified)	105.1	0.0308	137.6*	i	-42.2	-3.6
Cc1ccc(/C=C/C(=O)NC2CCCCCCC2)o1	120.7	1.43	123.5	i	-24.9	-27.3
Cc1nc2ccccn2c1C(=O)Nc1ccc(Cl)cc1	91.5	0.211	140.3*	i	-42.9	10.5
O=c1c(Br)c(N2CCCC2)cnn1-c1ccccc1	101.7	-0.141	142.6*	i	-47.9	-4.6
CN(C)S(=O)(=O)c1cccc(C(=O)OCC(=O)Nc2sccc2C#N)c1	133.8*	0.604	113.4	.	-14.5	-40.3
Fc1ccccc1C1c2[nH]c3ccccc3c2CCN1Cc1cccn1-c1ncccn1 (stereo unspecified)	132.8	-0.74	107.8	i	-10.6	-31.7
CC(=O)Oc1ccc2oc(=O)c3c(c2c1)CCCN3C(=O)CN1CCOCC1	102.9	0.575	92.5	i	7.6	-1.3
O=C(CSc1nc2ccccc2n1CCc1ccccc1)c1ccc(O)c(O)c1	96.7	7.84*	110.7	i	-13.9	8.8
C/C(=N/NC(=O)CNC(=O)CCc1ccccc1)c1ccc(Cl)cc1	.	0.186	.	i	.	.
c1ccc(OCCOc2ncnc3sccc23)cc1	98.9	1.13	131.2*	i	-33.8	3.9
CC1CCN(c2ccc(C(=O)NCCc3ccccc3)cn2)CC1	110.8	-2.13	132.3*	i	-32.7	-8.5
Oc1ccc(Cl)cc1-c1cc(-c2ccco2)[nH]n1	133.9*	-0.551	110.8	i	-12.2	-38.8
Cc1cc(C(=O)N/N=C/c2cccc([N+](=O)[O-])c2)c(C)o1	88.6	-2.42	103.5	i	-3.9	16.0
O=C(O)C1CC=CCC1C(=O)Nc1ccc(N2CCN(Cc3ccccc3)CC2)cc1 (stereo unspecified)	94.9	0.279	96.5	i	4.0	6.3
COc1ccc(-c2nc3nc(C)cc(C)n3n2)cc1	111.0	0.102	128.6*	i	-28.8	-9.9
